This passage reports EC50 and Activity results from ChEMBL document CHEMBL1154305, “Drimane sesquiterpenoids from the fungus Aspergillus ustus isolated from the marine sponge Suberites domuncula” (J Nat Prod, 2009).

Converted amounts (≈) assume the structure as drawn. The source made the active and inactive calls. The calls are words filed in the database; no cut-off is given here.

What all share (assay type): functional, cell-based
The test system of assay [1] is PC-12. The assay can be described thus: Cytotoxicity against rat PC12 cells by MTT assay. The essentials:
(§1)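 MTT viability read-out on L5178Y, HeLa and PC12 cells over 0.1-10 µg/mL, with EC50 values given in µg/mL; a positive control was run alongside. Other details follow an earlier protocol.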
A general note: Formazan colour is commonly taken as a measure of viable cells.

In assay [2] the test system is HeLa. The assay can be described thus: Cytotoxicity against human HeLa cells by MTT assay. The essentials:
as §1

Assay [3] concerns L5178Y. The experiment in a line: Cytotoxicity against mouse L5178Y cells by MTT assay. The essentials:
as §1

The test system of assay [4] is HeLa. The experiment in a line: Cytotoxicity against human HeLa cells at 0.1 to 10 ug/ml by MTT assay. The essentials:
as §1

Assay [5] deals with L5178Y. The experiment in a line: Cytotoxicity against mouse L5178Y cells at 0.1 to 10 ug/ml by MTT assay. A digest of the protocol: as §1
The test system of assay [6] is PC-12. The assay can be described thus: Cytotoxicity against rat PC12 cells at 0.1 to 10 ug/ml by MTT assay. A digest of the protocol:
as §1

In the case of `CC1(C)CCC[C@@]2(C)[C@H]1[C@H](OC(=O)/C=C/C=C/C(=O)O)C=C1COC(=O)[C@@]12O`, the EC50 (usually the concentration needed to bring the measured effect to its halfway point) in the assay with PC-12 [1] is above 10 µg/mL; in the assay on HeLa [2], above 10 µg/mL; with L5178Y [3] it was 5.3 µg/mL (≈ 13.6 µM).
On to `CC1(C)C[C@H](O)C[C@@]2(C)[C@H]1[C@H](O)C=C1COC(=O)[C@@]12O`, for which the outcome in the assay with HeLa [4], in the assay with L5178Y [5] and in the assay with PC-12 [6] was inactive.
In the case of `CC1=CC(=O)[C@H]2C(C)(C)[C@@H](O)CC[C@]2(C)[C@H]1CO`, the outcome in the assay with HeLa [4], in the assay with L5178Y [5] and with PC-12 [6] was inactive.
In the case of `CC(O)C(O)/C=C/C=C/C(=O)O[C@@H]1C=C2COC(=O)[C@]2(O)[C@@]2(C)CCCC(C)(C)[C@H]12` (stereo in doubt; 9), the result in the assay with HeLa [4], with L5178Y [5] and with PC-12 [6] was inactive.
Take `CC1=CC(=O)[C@H]2C(C)(C)C[C@H](O)C[C@]2(C)[C@H]1CO`: the result with HeLa [4], in the assay on L5178Y [5] and with PC-12 [6] was inactive.
With `CC(O)C(O)/C=C/C=C/C(=O)O[C@@H]1C=C2COC(=O)[C@]2(O)[C@@]2(C)CCCC(C)(C)[C@H]12` (stereo in doubt; 8), the result with HeLa [4], in the assay with L5178Y [5] and in the assay on PC-12 [6] was inactive.
Turning to `C/C=C/C=C/C=C/C(=O)O[C@@H]1C=C2COC(=O)[C@]2(O)[C@@]2(C)CCCC(C)(C)[C@H]12`, the concentration giving a half-maximal response (EC50) in the assay on PC-12 [1] was above 10 µg/mL; with HeLa [2], 7.5 µg/mL (≈ 19.4 µM); in the assay with L5178Y [3], 1.9 µg/mL (≈ 4.92 µM).
In the case of `CC1=CC(=O)[C@H]2C(C)(C)C[C@H](O)C[C@]2(C)[C@@]1(O)CO`, the outcome in the assay on HeLa [4], with L5178Y [5] and with PC-12 [6] was inactive.
Take `CC1(C)CCC[C@@]2(C)[C@H]1[C@H](OC(=O)/C=C/C=C/C=O)C=C1COC(=O)[C@@]12O` [USTUSOLATE E]: the EC50 with PC-12 [1] was 7.2 µg/mL (≈ 19.2 µM); in the assay on HeLa [2], 5.9 µg/mL (≈ 15.8 µM); with L5178Y [3], 0.6 µg/mL (≈ 1.6 µM).
As for `CC1=CC(=O)[C@H]2C(C)(C)[C@@H](O)CC[C@]2(C)[C@@]1(O)CO`, the result in the assay with HeLa [4], with L5178Y [5] and with PC-12 [6] was inactive.
